Assay [1] deals with HT-29. The assay can be described thus: Cytotoxicity against human HT29 cells by MTT assay. The assay is classed as functional, cell-based. A general note: Formazan colour is commonly taken as a measure of viable cells.
Assay [2] relates to HT-29. The assay can be described thus: Induction of cell shrinkage in human HT29 cells after 2 hrs. In kind it is functional, cell-based. Put shortly: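 HT-29 adenocarcinoma cells were incubated 2 h with compound alone. Morphology (shrinkage) was examined under the microscope against untreated control cells.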
For assay [3], the system named is HT-29. The assay can be described thus: Cytotoxicity against human HT29 cells in presence of beta-glucuronidase by MTT assay. In kind it is functional, cell-based.
For assay [4], the system named is HT-29. The assay can be described thus: Induction of cell shrinkage in human HT29 cells after 2 hrs in presence of beta-glucuronidase. The assay is classed as functional, cell-based. The essentials:
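HT-29 adenocarcinoma cells were incubated 2 h with compound plus the enzyme beta-glucuronidase. Shrinkage was scored by microscopic examination of cell morphology against untreated control cells.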

Assay [5] deals with HT-29. Kind of assay: Activation factor, ratio of IC50 for human HT29 cells to IC50 for human HT29 cells in presence of beta-glucuronidase. The assay is classed as functional.

The source made the active and inactive calls. No cut-off for these calls is given here.

`COc1cc2c(cc1O)N=C[C@@H]1CCCN1C2=O` gave an IC50 in the assay on HT-29 [1] of 30.19 µmol. Besides, the outcome in the assay with HT-29 [2] was Active.
`COc1cc2c(cc1OCCCCCOc1cc3c(cc1OC)C(=O)N1CCC[C@H]1C(=O)N3)N=C[C@@H]1CCCN1C2=O`: in the assay with HT-29 [1], the IC50 is 8.12 µmol.
As for `COc1cc2c(cc1OCc1ccccc1)N(C(=O)OCc1ccc(O[C@@H]3O[C@H](C(=O)O)[C@@H](O)[C@H](O)[C@H]3O)c([N+](=O)[O-])c1)C(O)[C@@H]1CCCN1C2=O` (stereo partly specified), the IC50 in the assay with HT-29 [1] was 5280 µmol; in the assay with HT-29 [3] it was 41.68 µmol. In addition, in the assay with HT-29 [2], the result was inactive. Also, the result with HT-29 [4] was Active. For the same compound, the “Ratio IC50” value in the assay on HT-29 [5] worked out at 126.67.
As for `COc1cc2c(cc1OCCCCCOc1cc3c(cc1OC)C(=O)N1CCC[C@H]1C(O)N3C(=O)OCc1ccc(O[C@@H]3O[C@H](C(=O)O)[C@@H](O)[C@H](O)[C@H]3O)c([N+](=O)[O-])c1)NC(=O)[C@@H]1CCCN1C2=O` (stereo partly specified), the IC50 is 2690 µmol in the assay on HT-29 [1] and 12.88 µmol in the assay on HT-29 [3]. In addition, in the assay on HT-29 [5], the “Ratio IC50” value came out at 208.85.

For the origin of these results see ChEMBL document CHEMBL1157478, “Pyrrolo[2,1-c][1,4]benzodiazepine-beta-glucuronide prodrugs with a potential for selective therapy of solid tumors by PMT and ADEPT strategies” (Bioorg Med Chem Lett, 2008).
